From ChEMBL document CHEMBL1155323, “Synthesis, characterization and antibacterial activity of 2-[1-(5-chloro-2-methoxy-phenyl)-5-methyl-1H-pyrazol-4-yl]-5-(substituted-phenyl)-[1,3,4]oxadiazoles” (Eur J Med Chem, 2009)
Values after ≈ are worked out from the molar mass of the structure shown.

What was measured:
[1] = tested on: Bacillus subtilis; assay: Antibacterial activity against Bacillus subtilis ATCC 6633 at 100 ug/ml after 24 hrs by agar cup plate method; format: functional; conditions: ATCC 6633, 24 h, read-out: IZ
Summary of the method: (§1)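 Agar well (bore) diffusion on inoculated nutrient agar with recultured organisms. Test samples prepared in 20% water in DMSO at 100 µg/mL and placed in bores. Plates incubated at 37 °C for 24 h, then the inhibition zone around each bore measured. Controls: inoculum only, and DMSO only.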

[2] = tested on: Escherichia coli; assay: Antibacterial activity against Escherichia coli ATCC 8739 after 24 hrs by microtitration method; format: functional; conditions: ATCC 8739, 24 h
Summary of the method: (§2)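 Strains grown in Luria broth (1% tryptone, 0.5% yeast extract, 0.5% NaCl), pH 7.2, at 37 °C for 24 h. Mid-log cells read at 540 nm and diluted to OD 0.004 (5×10^5 CFU/mL), then dispensed into microplate wells. Graded concentrations (0.2–500 µg/mL) in 20% water in DMSO added; incubated 37 °C, 24 h.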

[3] = tested on: Klebsiella pneumoniae; assay: Antibacterial activity against Klebsiella pneumoniae ATCC 11298 after 24 hrs by microtitration method; format: functional; conditions: ATCC 11298, 24 h; summary of the method: as §2
[4] = Octanol-water partition coefficient, log P by shake flask method; format: physicochemical
[5] = tested on: Bacillus subtilis; assay: Antibacterial activity against Bacillus subtilis ATCC 6633 after 24 hrs by microtitration method; format: functional; conditions: ATCC 6633, 24 h; summary of the method: as §2
[6] = tested on: Staphylococcus aureus; assay: Antibacterial activity against Staphylococcus aureus ATCC 6538P after 24 hrs by microtitration method; format: functional; summary of the method: as §2
[7] = tested on: Klebsiella pneumoniae; assay: Antibacterial activity against Klebsiella pneumoniae ATCC 11298 at 100 ug/ml after 24 hrs by agar cup plate method; format: functional; conditions: ATCC 11298, 24 h, read-out: IZ; summary of the method: as §1
[8] = tested on: Escherichia coli; assay: Antibacterial activity against Escherichia coli ATCC 8739 at 100 ug/ml after 24 hrs by agar cup plate method; format: functional; conditions: ATCC 8739, 24 h, read-out: IZ; summary of the method: as §1
[9] = tested on: Staphylococcus aureus; assay: Antibacterial activity against Staphylococcus aureus ATCC 6538P at 100 ug/ml after 24 hrs by agar cup plate method; format: functional; conditions: read-out: IZ; summary of the method: as §1

Compound	MIC [2] [mg/L]	MIC [3] [mg/L]	logP [4]	MIC [5] [mg/L]	MIC [6] [mg/L]	zone of inhibition at 100 µg/mL [1] [mm]	zone of inhibition at 100 µg/mL [7] [mm]	zone of inhibition at 100 µg/mL [8] [mm]	zone of inhibition at 100 µg/mL [9] [mm]
COc1ccc(Cl)cc1-n1ncc(-c2nnc(-c3ccc(C)c([N+](=O)[O-])c3)o2)c1C	30.8 (≈ 72.3 µM)	42 (≈ 98.6 µM)	6.42	39.6 (≈ 93 µM)	40.6 (≈ 95.3 µM)	15	12	17	14
CC1(C)S[C@@H]2[C@H](NC(=O)[C@H](N)c3ccccc3)C(=O)N2[C@H]1C(=O)O [AMPICILLIN]	3.88 (≈ 11.1 µM)	4 (≈ 11.4 µM)	–	3.28 (≈ 9.39 µM)	3.36 (≈ 9.62 µM)	32	30	30	31
COc1ccc(Cl)cc1-n1ncc(-c2nnc(-c3ccc(Cl)cc3)o2)c1C	40 (≈ 99.7 µM)	41 (≈ 102 µM)	4.51	39.6 (≈ 98.7 µM)	30.6 (≈ 76.3 µM)	15	13	14	18
COc1ccc(Cl)cc1-n1ncc(-c2nnc(-c3ccc(Br)cc3)o2)c1C	39.8 (≈ 89.3 µM)	41.6 (≈ 93.3 µM)	4.88	40.6 (≈ 91.1 µM)	30 (≈ 67.3 µM)	14	13	15	19
COc1ccc(Cl)cc1-n1ncc(-c2nnc(-c3ccccc3)o2)c1C	40.6 (≈ 111 µM)	40.6 (≈ 111 µM)	4.32	29.8 (≈ 81.2 µM)	39.8 (≈ 109 µM)	20	14	14	15
COc1ccc(Cl)cc1-n1ncc(-c2nnc(-c3ccc(Cl)c(Cl)c3)o2)c1C	21.5 (≈ 49.3 µM)	39.6 (≈ 90.9 µM)	5.57	30 (≈ 68.9 µM)	29.8 (≈ 68.4 µM)	19	15	27	20
COc1ccc(Cl)cc1-n1ncc(-c2nnc(-c3ccc(F)cc3)o2)c1C	29.6 (≈ 76.9 µM)	30 (≈ 78 µM)	4.26	22.4 (≈ 58.2 µM)	29.8 (≈ 77.4 µM)	25	19	21	20

The remaining compounds from weak to strong by MIC [2], led by results:

MIC [2] [mg/L]	MIC [3] [mg/L]	logP [4]	MIC [5] [mg/L]	MIC [6] [mg/L]	Compound	zone of inhibition at 100 µg/mL [1] [mm]	zone of inhibition at 100 µg/mL [7] [mm]	zone of inhibition at 100 µg/mL [8] [mm]	zone of inhibition at 100 µg/mL [9] [mm]
40.6 (≈ 88.3 µM)	39 (≈ 84.8 µM)	5.19	39.6 (≈ 86.1 µM)	29.8 (≈ 64.8 µM)	COc1ccc(Cl)cc1-n1ncc(-c2nnc(-c3ccc(C)c(Br)c3)o2)c1C	15	15	14	20
30.8 (≈ 67 µM)	40 (≈ 87 µM)	5.2	39.8 (≈ 86.6 µM)	39.8 (≈ 86.6 µM)	COc1ccc(Cl)cc1-n1ncc(-c2nnc(-c3ccc(Br)c(C)c3)o2)c1C	15	14	17	15
30.6 (≈ 79.5 µM)	29.8 (≈ 77.4 µM)	4.28	30 (≈ 78 µM)	21.5 (≈ 55.9 µM)	COc1ccc(Cl)cc1-n1ncc(-c2nnc(-c3cccc(F)c3)o2)c1C	19	20	18	27
22.4 (≈ 51.4 µM)	29.6 (≈ 67.9 µM)	5.61	31.8 (≈ 73 µM)	41 (≈ 94.1 µM)	COc1ccc(Cl)cc1-n1ncc(-c2nnc(-c3cc(Cl)cc(Cl)c3)o2)c1C	15	21	25	13
